Experimental data reported in ChEMBL document CHEMBL5376016, “Synthesis of novel rapanone derivatives via organocatalytic reductive C-alkylation: biological evaluation of antioxidant properties, in vivo zebrafish embryo toxicity, and docking studies” (RSC Med Chem, 2024).
In brackets after ≈: the same amount, converted by molar mass.

Legend:
[1] = Antioxidant activity assessed as DPPH radical scavenging activity after 30 mins by spectrophotometric analysis relative to control; format: functional; parameters: concentration or dose not given beside the values
Procedure, shortened: (§1)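 Ascorbic acid was the reference standard. For DPPH, 0.2 mM DPPH in methanol was kept in the dark, mixed with compound at 5–160 µM (DMSO stock), and incubated 30 min in the dark at room temperature, then A517 was read. %RSA = (Ac−As)/Ac×100. Triplicate runs; IC50 taken from the plot of % scavenging versus concentration.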

[2] = Antioxidant activity assessed as DPPH radical scavenging activity after 30 mins by spectrophotometric analysis; format: functional; procedure, shortened: as §1
[3] = Acute toxicity in zebrafish embryo assessed as morphological changes by measuring bent tail at upto 160 uM measured after 96 hrs post fertilization; parameters: species or system Danio rerio; details: in vivo
Procedure, shortened: (§2)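 Wild-type Danio rerio embryos were exposed in milli-Q water with compound dissolved in DMSO (≤0.25 v/v final). Controls were milli-Q water and water with DMSO. Embryos were held at 26.8 ± 1 °C and scored by inverted microscope at 24–96 hpf, after exposure at 160 µM, for bent spine, yolk sac edema, pericardial edema, short tail and bent tail.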

[4] = Acute toxicity in zebrafish embryo assessed as hatching rate at 20 to 160 uM measured after 48 hrs post fertilization relative to control; parameters: species or system Danio rerio; details: in vivo, dose 20-160 µM
Procedure, shortened: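 Controls were water and water with 0.5% DMSO. Incubation at 26.8 ± 1 °C, 20 embryos per well. Hatching scored over 0–96 hpf under an inverted microscope. Triplicate, three independent experiments; mean ± SD; ANOVA.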

[5] = Acute toxicity in zebrafish embryo assessed as morphological changes by measuring pericardial edema at upto 160 uM measured after 96 hrs post fertilization; parameters: species or system Danio rerio; details: in vivo; procedure, shortened: as §2
[6] = Acute toxicity in zebrafish embryo assessed as morphological changes by measuring bent spine at upto 160 uM measured after 96 hrs post fertilization; parameters: species or system Danio rerio; details: in vivo; procedure, shortened: as §2
[7] = Acute toxicity in zebrafish embryo assessed as morphological changes by measuring short tail at upto 160 uM measured after 96 hrs post fertilization; parameters: species or system Danio rerio; details: in vivo; procedure, shortened: as §2
[8] = Antioxidant activity assessed as ABTS radical scavenging activity after 6 mins by spectrophotometric analysis relative to control; format: functional; parameters: concentration or dose not given beside the values
[9] = Antioxidant activity assessed as ABTS radical scavenging activity after 6 mins by spectrophotometric analysis; format: functional
[10] = Acute toxicity in zebrafish embryo assessed as morphological changes by measuring yolk sac edema at upto 160 uM measured after 96 hrs post fertilization; parameters: species or system Danio rerio; details: in vivo; procedure, shortened: as §2
[11] = Acute toxicity in zebrafish embryo assessed as survival rate at 96 hrs post fertilization relative to control; parameters: species or system Danio rerio; concentration or dose not given beside the values; details: in vivo
Procedure, shortened: (§3)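 Lethality endpoints were coagulation and absence of heartbeat, checked by inverted microscope. Survival was compared with untreated embryos across three independent experiments; mean ± SD, ANOVA.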

[12] = Acute toxicity in zebrafish embryo assessed as survival rate at 160 uM measured after 96 hrs post fertilization relative to control; parameters: species or system Danio rerio; details: in vivo; procedure, shortened: as §3
[13] = Acute toxicity in zebrafish embryo assessed as survival rate at 20 uM measured after 96 hrs post fertilization relative to control; parameters: species or system Danio rerio; details: in vivo; procedure, shortened: as §3
[14] = Antioxidant activity assessed as DPPH radical scavenging activity after 20 mins by […]; format: functional
[15] = Antioxidant activity assessed as ABTS radical scavenging activity after 30 mins by […]
[16] = Antioxidant activity assessed as ABTS radical scavenging activity after 30 mins by spectrophotometric analysis; format: functional

SMILES | Activity [1] [%] | IC50 [2] [µM] | Activity [3] | Activity [4] [%] | Activity [5] | Activity [6] | Activity [7] | Activity [8] [%] | IC50 [9] [µM] | Activity [10] | survival at 96 h ([11]; read-out: Survival) [%] | survival at 96 h, 160 µM [12] [%] | survival at 96 h, 20 µM [13] [%] | survival at 96 h ([11]; read-out: Activity) [%] | IC50 [14] [µg/mL] | IC50 [15] [µg/mL] | IC50 [16] [µg/mL]
C#Cc1ccc(CC2=C(O)C(=O)C(CCCCCCCCCCC)=C(O)C2=O)cc1 | 50.3 | 4.9 | Toxic | 51.33 | Toxic | Toxic | Toxic | 52.1 | 4.72 | Toxic | > 90 |  |  |  |  |  | 
CCCCCCCCCCCC1=C(O)C(=O)C(Cc2cccc(Oc3ccccc3)c2)=C(O)C1=O | 80 | 2.88 | Toxic | 75.66 | Toxic | Toxic | Toxic | 80.2 | 2.36 | Toxic |  | 70 | 52 | 70 |  |  | 
CCCCCCCCCCCC1=C(O)C(=O)C(Cc2ccccc2Cl)=C(O)C1=O | 50.3 | 4.62 | Toxic | 51.33 | Toxic | Toxic | Toxic | 52.1 | 5.54 | Toxic | > 90 |  |  |  |  |  | 
CCCCCCCCCCCC1=C(O)C(=O)C=C(O)C1=O [EMBELIN] | 71.1 | 3.12 | Toxic | 75.66 | Toxic | Toxic | Toxic | 75.1 | 3.12 | Toxic |  | 70 | 52 | 70 | 0.23 (≈ 0.781 µM) | 27.92 (≈ 94.8 µM) | 27.9 (≈ 94.8 µM)
